ChEMBL document CHEMBL5131497, “Design, Synthesis, and Characterization of TNP-2198, a Dual-Targeted Rifamycin-Nitroimidazole Conjugate with Potent Activity against Microaerophilic and Anaerobic Bacterial Pathogens” (J Med Chem, 2022)
Converted amounts (≈) assume the structure as drawn.

Columns and labels:
Type in all cases: functional
[1] = tested on: Clostridioides difficile; experiment: Antibacterial activity against Clostridioides difficile ATCC 9689
[2] = tested on: Helicobacter pylori; experiment: Antibacterial activity against Helicobacter pylori ATCC 700392
Procedure, shortened: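 Agar dilution per CLSI. Wild-type H. pylori ATCC 700392 (CB1531). Drugs prepared from 100× stocks as 2-fold dilutions in Mueller–Hinton agar with aged (≥2 weeks) sheep blood (5% v/v). Combinations were at 1:1 molar ratio. MIC read after 5 days at 35 °C under microaerobic atmosphere from a campylobacter gas-generating system.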

[3] = tested on: Staphylococcus aureus; experiment: Antibacterial activity against Staphylococcus aureus ATCC 29213
[4] = tested on: Bacteroides fragilis; experiment: Antibacterial activity against metronidazole-resistant Bacteroides fragilis MMX 3387
[5] = tested on: Bacteroides thetaiotaomicron; experiment: Antibacterial activity against metronidazole-resistant Bacteroides thetaiotaomicron MMX 3409
[6] = tested on: Campylobacter gracilis; experiment: Antibacterial activity against Bacteroides gracilis ATCC 33236 MMX 1270
[7] = tested on: Bacteroides uniformis; experiment: Antibacterial activity against Bacteroides uniformis MMX 1277
[8] = tested on: Phocaeicola vulgatus; experiment: Antibacterial activity against Bacteroides vulgatus MMX 8348
[9] = tested on: Clostridioides difficile; experiment: Antibacterial activity against rifampicin-resistant Clostridium difficile MMX 3587
[10] = tested on: Peptostreptococcus sp.; experiment: Antibacterial activity against Peptostreptococcus magnus ATCC 14956
[11] = tested on: Prevotella disiens; experiment: Antibacterial activity against Prevotella disiens MMX 3457
[12] = tested on: Helicobacter pylori; experiment: Antibacterial activity against Helicobacter pylori infected in C57/BL6 mouse assessed as bacterial load in stomach at 1 mg/kg administered twice daily via oral gavage starting from 7 days post inoculation and administered for 7 days in presence of 10 mg/kg clarithromycin and 20 mg/kg amoxicillin (reference value: 5.25 log10CFU); conditions: time 7 day
[13] = tested on: Helicobacter pylori; experiment: Antibacterial activity against metronidazole-resistant Helicobacter pylori CB1573 harboring rdxAR16S mutant at 1:1 compound to metronidazole molar ratio measured after 5 days in presence of metronidazole by agar dilution method; conditions: CB1573, 120 h, time 5 day
Procedure, shortened: (§1)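 Agar dilution per CLSI. Wild-type ATCC 700392 (CB1531) and its derivatives carry defined resistance determinants. Drugs, alone or in 1:1 molar mixtures, were diluted 2-fold from 100× stocks into Mueller–Hinton agar with aged (≥2 weeks) sheep blood (5% v/v). MIC read after 5 days at 35 °C under microaerobic conditions from a campylobacter gas-generating system.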

[14] = tested on: Helicobacter pylori; experiment: Antibacterial activity against rifampicin-resistant Helicobacter pylori CB1903 harboring rpoBD530V mutant measured after 5 days by agar dilution method; conditions: CB1903, 120 h, time 5 day; procedure, shortened: as §1
[15] = tested on: Helicobacter pylori; experiment: Antibacterial activity against rifampicin-resistant Helicobacter pylori CB1902 harboring rpoBV149F mutant measured after 5 days by agar dilution method; conditions: CB1902, 120 h, time 5 day; procedure, shortened: as §1
[16] = tested on: Helicobacter pylori; experiment: Antibacterial activity against rifampicin-resistant Helicobacter pylori CB1902 harboring rpoBV149F mutant at 1:1 compound to metronidazole molar ratio measured after 5 days in presence of metronidazole by agar dilution method; conditions: CB1902, 120 h, time 5 day; procedure, shortened: as §1
[17] = tested on: Helicobacter pylori; experiment: Antibacterial activity against rifampicin-resistant Helicobacter pylori CB1903 harboring rpoBD530V mutant at 1:1 compound to metronidazole molar ratio measured after 5 days in presence of metronidazole by agar dilution method; conditions: CB1903, 120 h, time 5 day; procedure, shortened: as §1
[18] = tested on: Helicobacter pylori; experiment: Antibacterial activity against rifampicin-resistant Helicobacter pylori CB1614 harboring rpoBL525I/D530N mutant measured after 5 days by agar dilution method; conditions: CB1614, 120 h, time 5 day; procedure, shortened: as §1
[19] = tested on: Helicobacter pylori; experiment: Antibacterial activity against rifampicin-resistant Helicobacter pylori CB1614 harboring rpoBL525I/D530N at 1:1 compound to metronidazole molar ratio measured after 5 days in presence of metronidazole by agar dilution method; conditions: CB1614, 120 h, time 5 day; procedure, shortened: as §1
[20] = tested on: Helicobacter pylori; experiment: Antibacterial activity against metronidazole/rifampicin-resistant Helicobacter pylori CB1771 harboring rpoBL525I/D530N/rdxAE75stop mutant measured after 5 days by agar dilution method; conditions: CB1771, 120 h, time 5 day; procedure, shortened: as §1
[21] = tested on: Helicobacter pylori; experiment: Antibacterial activity against metronidazole/rifampicin-resistant Helicobacter pylori CB1771 harboring rpoBL525I/D530N/rdxAE75stop mutant at 1:1 compound to metronidazole molar ratio measured after 5 days in presence of metronidazole by agar dilution method; conditions: CB1771, 120 h, time 5 day; procedure, shortened: as §1
[22] = tested on: Helicobacter pylori; experiment: Antibacterial activity against metronidazole/rifampicin-resistant Helicobacter pylori CB1893 harboring rpoBL525I/D530N/rdxAR16S mutant measured after 5 days by agar dilution method; conditions: CB1893, 120 h, time 5 day; procedure, shortened: as §1
[23] = tested on: Helicobacter pylori; experiment: Antibacterial activity against metronidazole/rifampicin-resistant Helicobacter pylori CB1893 harboring rpoBL525I/D530N/rdxAR16S mutant at 1:1 compound to metronidazole molar ratio measured after 5 days in presence of metronidazole by agar dilution method; conditions: CB1893, 120 h, time 5 day; procedure, shortened: as §1

SMILES	MIC [1]	MIC [2]	MIC [3]	further results
CO[C@H]1/C=C/O[C@@]2(C)Oc3c(C)c(O)c4c(c3C2=O)C2=NC3(CCN(CC(=O)Nc5ncc([N+](=O)[O-])s5)CC3)NC2=C(NC(=O)/C(C)=C\C=C\[C@H](C)[C@H](O)[C@@H](C)[C@@H](O)[C@@H](C)[C@H](OC(C)=O)[C@@H]1C)C4=O	0.001 µg/mL (≈ 0.00102 µM)	0.004 µg/mL (≈ 0.0041 µM)	–	–
CCC[C@@H]1C[C@@H](C(=O)N[C@@H]([C@H]2O[C@H](SC)[C@H](O)[C@@H](O)[C@H]2O)[C@H](C)Cl)N(C)C1 [CLINDAMYCIN]	–	–	–	MIC [4]: 2 µg/mL (≈ 4.71 µM); MIC [5]: > 64 µg/mL; MIC [6]: 0.06 µg/mL (≈ 0.141 µM); MIC [7]: 0.25 µg/mL (≈ 0.588 µM); MIC [8]: 0.25 µg/mL (≈ 0.588 µM); MIC [9]: 8 µg/mL (≈ 18.8 µM); MIC [10]: 1 µg/mL (≈ 2.35 µM); MIC [11]: 0.25 µg/mL (≈ 0.588 µM)
COc1ccc2[nH]c([S+]([O-])Cc3ncc(C)c(OC)c3C)nc2c1 (centres undefined) [OMEPRAZOLE]	–	–	–	Activity [12]: 1.7 log10CFU
CO[C@H]1/C=C/O[C@@]2(C)Oc3c(C)c(O)c4c(c3C2=O)C2=NC3(CCN(CC(C)C)CC3)NC2=C(NC(=O)/C(C)=C\C=C\[C@H](C)[C@H](O)[C@@H](C)[C@@H](O)[C@@H](C)[C@H](OC(C)=O)[C@@H]1C)C4=O [RIFABUTIN]	0.0001 µg/mL (≈ 0.000118 µM)	0.001 µg/mL (≈ 0.00118 µM)	0.03 µg/mL (≈ 0.0354 µM)	MIC [13]: ≤ 0.002 µg/mL; MIC [14]: 16 µg/mL (≈ 18.9 µM); MIC [15]: 16 µg/mL (≈ 18.9 µM); MIC [16]: 2 µg/mL; MIC [17]: 1 µg/mL; MIC [18]: 16 µg/mL (≈ 18.9 µM); MIC [19]: 2 µg/mL; MIC [20]: 16 µg/mL (≈ 18.9 µM); MIC [21]: 16 µg/mL; MIC [22]: 16 µg/mL (≈ 18.9 µM); MIC [23]: 16 µg/mL
CO[C@H]1/C=C/O[C@@]2(C)Oc3c(C)c(O)c4c(O)c(c5c(nc6cc(C)ccn65)c4c3C2=O)NC(=O)/C(C)=C\C=C\[C@H](C)[C@H](O)[C@@H](C)[C@@H](O)[C@@H](C)[C@H](OC(C)=O)[C@@H]1C [RIFAXIMIN]	0.004 µg/mL (≈ 0.00509 µM)	1 µg/mL (≈ 1.27 µM)	0.06 µg/mL (≈ 0.0763 µM)	–

Further lines, with some results ahead:

MIC [1]	MIC [2]	MIC [3]	SMILES	further results
–	0.03 µg/mL (≈ 0.0309 µM)	0.03 µg/mL (≈ 0.0309 µM)	CO[C@H]1/C=C/O[C@@]2(C)Oc3c(C)c(O)c4c(c3C2=O)C2=NC3(CCN(CC5(C)Cn6cc([N+](=O)[O-])nc6O5)CC3)NC2=C(NC(=O)/C(C)=C\C=C\[C@H](C)[C@H](O)[C@@H](C)[C@@H](O)[C@@H](C)[C@H](OC(C)=O)[C@@H]1C)C4=O (some centres undefined)	–
0.03 µg/mL (≈ 0.0284 µM)	1 µg/mL (≈ 0.948 µM)	0.015 µg/mL (≈ 0.0142 µM)	CO[C@H]1/C=C/O[C@@]2(C)Oc3c(C)c(O)c4c(O)c(c(N5CCN(c6ccc(OCC7(C)Cn8cc([N+](=O)[O-])nc8O7)cc6)CC5)c(O)c4c3C2=O)NC(=O)/C(C)=C\C=C\[C@H](C)[C@H](O)[C@@H](C)[C@@H](O)[C@@H](C)[C@H](OC(C)=O)[C@@H]1C (some centres undefined)	–
–	4 µg/mL (≈ 3.69 µM)	0.25 µg/mL (≈ 0.231 µM)	CO[C@H]1/C=C/O[C@@]2(C)Oc3c(C)c(O)c4c(O)c(c(N5CCN(C(=O)c6ccc(OCC7(C)Cn8cc([N+](=O)[O-])nc8O7)cc6)CC5)c(O)c4c3C2=O)NC(=O)/C(C)=C\C=C\[C@H](C)[C@H](O)[C@@H](C)[C@@H](O)[C@@H](C)[C@H](OC(C)=O)[C@@H]1C (some centres undefined)	–
0.001 µg/mL (≈ 0.000927 µM)	0.03 µg/mL (≈ 0.0278 µM)	0.03 µg/mL (≈ 0.0278 µM)	CO[C@H]1/C=C/O[C@@]2(C)Oc3c(C)c(O)c4c(c3C2=O)C2=NC3(CCN(Cc5ccc(CO[C@@H]6COc7nc([N+](=O)[O-])cn7C6)cc5)CC3)NC2=C(NC(=O)/C(C)=C\C=C\[C@H](C)[C@H](O)[C@@H](C)[C@@H](O)[C@@H](C)[C@H](OC(C)=O)[C@@H]1C)C4=O	–
16 µg/mL (≈ 44.5 µM)	2 µg/mL (≈ 5.57 µM)	> 32 µg/mL	O=[N+]([O-])c1cn2c(n1)OC[C@@H](OCc1ccc(OC(F)(F)F)cc1)C2 [PRETOMANID]	–
0.001 µg/mL (≈ 0.00106 µM)	0.002 µg/mL (≈ 0.00213 µM)	0.004 µg/mL (≈ 0.00425 µM)	CO[C@H]1/C=C/O[C@@]2(C)Oc3c(C)c(O)c4c(=O)c(c5oc6cc(N7CCN(CC(C)C)CC7)cc(O)c6nc-5c4c3C2=O)NC(=O)/C(C)=C\C=C\[C@H](C)[C@H](O)[C@@H](C)[C@@H](O)[C@@H](C)[C@H](OC(C)=O)[C@@H]1C [RIFALAZIL]	–
